Compounds with a hit are over-represented: about 3.5% of the library has one in this group of screens.
RGS4 block: human RGS4 inhibition; P49798; HEK293 M3R/RGS4 inducible, Fluo-4 calcium flux; stronger effect = higher value; triggered by carbachol at its EC20; B-score at 10 µM; hit rate 0.45% among 310,000;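 active = B-score, a plate-corrected calcium signal, over three deviations above library mean, with baseline fluorescence within five deviations of library mean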;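 also: RGS4 expression induced by doxycycline in cells with stable M3 receptor; B-score is computed from the integrated fluorescence ratio over baseline after carbachol; higher B-score means a larger calcium signal and so more RGS4 inhibition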
Target sequence (P49798 whole entry, looked up): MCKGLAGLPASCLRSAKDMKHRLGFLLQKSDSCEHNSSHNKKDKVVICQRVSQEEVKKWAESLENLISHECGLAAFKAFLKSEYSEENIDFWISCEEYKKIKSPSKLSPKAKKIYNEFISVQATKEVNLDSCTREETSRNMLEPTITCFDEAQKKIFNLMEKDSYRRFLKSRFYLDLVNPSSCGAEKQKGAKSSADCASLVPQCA
MrgX1 ag: agonists of human MrgX1 receptor; Q96LB2; hit rate 0.44% among 310,000; AID 588627; B-score at 10 µM; MrgX1-HEK293 cells, Fluo-4 calcium fluorescence, agonist mode; stronger effect = higher value;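 active = calcium response B-score plate-corrected fluorescence ratio at least 3 library SD, with starting fluorescence B-score inside 5 SD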
Target sequence (Q96LB2 whole entry, looked up): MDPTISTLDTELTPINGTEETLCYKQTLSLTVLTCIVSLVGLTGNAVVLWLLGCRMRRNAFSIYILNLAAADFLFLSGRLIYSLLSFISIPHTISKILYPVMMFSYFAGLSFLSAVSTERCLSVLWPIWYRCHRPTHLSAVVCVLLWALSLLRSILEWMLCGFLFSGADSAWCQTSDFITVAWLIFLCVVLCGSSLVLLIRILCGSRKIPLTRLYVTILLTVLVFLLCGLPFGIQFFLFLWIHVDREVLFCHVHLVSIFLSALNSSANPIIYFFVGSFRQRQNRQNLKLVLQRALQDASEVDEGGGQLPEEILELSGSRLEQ
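System – MrgX1-expressing HEK293 cells · Incubation – cells plated overnight, dye loaded 0.5 h 37 °C, 0.5 h room temperature · Technique – kinetic Fluo-4 NW fluorescence of intracellular calcium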
RGS4 act: RGS4 potentiation or activation. HEK293 M3R/inducible RGS4, carbachol calcium flux Fluo4; stronger effect = lower value. B-score at 10 µM. hit rate 0.92% among 310,000;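 active = B-score of the integrated calcium signal more than 4 SD below the library mean, with starting fluorescence not abnormally high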;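 also: negative B-score means reduced calcium response which marks RGS4 activation or potentiation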
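Detection: kinetic calcium fluorescence imaging with Fluo4-AM dye, 2 µM / Material: HEK293 cells with stable M3R and inducible RGS4 / Schedule: recording 10 s baseline at 1 Hz, 100 s post-agonist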
MrgX1 antag: blocks BAM8-22 activation of human MrgX1 receptor | Q96LB2 | MRGX1-HEK293 calcium flux, Fluo-4, BAM8-22 antagonism; stronger effect = lower value | B-score at 10 µM | hit rate 1.3% among 310,000;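 active = calcium-response B-score plate-corrected more than 3 library SD below zero, starting fluorescence within 5 deviations, no agonist response on first addition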;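 also: peak minus trough fluorescence over baseline after final BAM8-22 challenge near maximal dose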
MrgX1 PAM: allosterically activates human MrgX1 receptor signaling. B-score at 10 µM. hit rate 0.63% among 310,000. MrgX1-HEK293, Fluo-4 calcium flux, FDSS; stronger effect = higher value. AID 588675. Q96LB2;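 active = plate-corrected calcium response at least 3 library SD above typical, normal starting fluorescence, not activating the receptor alone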;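 also: compound read alongside a low EC10 to EC30 dose of BAM8-22 agonist; peak minus trough fluorescence over baseline measured at the second addition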
An asterisk follows results filed as active; i = inactive; x = no result given.

SMILES | RGS4 block | MrgX1 ag | RGS4 act | MrgX1 antag | MrgX1 PAM
Cc1cc2n(c1)CCn1c(C)ccc1-2 | i | i | i | -4.62* | i
CCc1ccc(OCC(=O)NNC(=O)Cc2c(F)cccc2Cl)cc1 | i | i | i | -6.89* | i
COc1ccc(-c2nnc(-c3cc4c(ccc5ccccc54)oc3=O)o2)cc1 | i | i | -9* | i | i
O=C(NC1CCCCC1)C(c1ccccc1)N(C(=O)c1csnn1)C1CCCC1 (stereo not given) | i | i | i | i | i
O=C(C1CC1)N1N=C(c2ccccc2)CC1(O)C(F)(F)F (stereo not given) | i | i | i | i | i
CC1CCN(CCCOc2ccc(Cl)cc2Br)CC1 | i | i | i | i | i
CCOC1=C/C(=C/c2c(N)n3oc(C)cc3nc2=O)C=CC1=O | i | i | i | i | 8.62*
Cc1ccccc1NC(=O)C1C2CCCCC21 (stereo not given) | i | i | i | i | i
OCC[C@@H]1C[C@@H](O)[C@H](O)[C@@]2(Cc3ccccc3CCO2)O1 | i | i | i | i | i
CN(C)S(=O)(=O)N1CCC(Oc2cccc(C(=O)NCCC3=CCCCC3)c2)CC1 | i | i | i | -4.54* | i
O=S(=O)(NCCN1CCCC1)c1ccc(Br)cc1 | i | i | i | i | i
NS(=O)(=O)c1ccc2nc(-c3ccccc3)c(-c3ccccc3)nc2c1 | i | i | i | i | i
O=C1CC(c2cccs2)Cc2nc(NC(=O)C3CC3)ncc21 (stereo not given) | i | i | i | i | i
CCn1nc(C)c(/C=N/NC(=O)c2ccc3c(c2)c(C)c(C)n3Cc2ccccc2)c1C | i | i | -8.32* | i | i
COC(=O)c1ccc(N2CCN(c3ccccc3)CC2)nc1 | i | i | i | i | i
O=C(Cn1c(CO)nc2ccccc21)NC1CCCCCC1 | i | i | i | -10.2* | i
O=C(CN1C(=O)c2ccccc2S1(=O)=O)NCCSCc1c(F)cccc1Cl | i | i | i | i | i
c1ccc(Sc2ccccc2CN2CCCC2)cc1 | i | i | -7.42* | i | i
CCN(CC)C1CCN(C(=O)c2cc(COc3ccc(F)cc3Cl)on2)C1 (stereo not given) | i | i | -7.03* | i | i
CC(C)[N+]1(C)[C@@H]2CC[C@H]1CC(OC(=O)C(CO)c1ccccc1)C2 (stereo not given in full) | i | i | i | i | i
O=C(Nc1ccc2c(c1)OCCO2)c1ccccc1F | i | i | i | i | i
O=C(/C=C/c1ccccc1[N+](=O)[O-])NCCCN1CCCC1=O | i | i | i | i | i
COC1(OC)C(/C=C/c2ccc(Cl)cc2)C(C#N)(C#N)C1(OC)OC (stereo not given) | i | i | i | i | 8.51*
COc1ccc(Oc2cc(NN3CCCCC3)c([N+](=O)[O-])cc2[N+](=O)[O-])cc1OC | i | i | -8.2* | i | i
COc1cc(/C=c2\s/c(=C(/C#N)C(=O)N3CCCC3)n(-c3ccccc3)c2=O)ccc1O | i | i | i | i | 14.3*
SMILES | RGS4 block | MrgX1 ag | RGS4 act | MrgX1 antag | MrgX1 PAM
CCC(C)N1C(=O)/C(=C/c2c(NCCCOC(C)C)nc3c(C)cccn3c2=O)SC1=S (stereo not given) | x | i | x | -11.1* | i
COc1ccc2c(/C=C/c3cc[n+](C)cc3)c[nH]c2c1 | i | i | i | -5.75* | i
CC(C)(C)c1ccc(/C=N/NC(=O)C[n+]2ccccc2)cc1 | i | i | -7.13* | i | i
CC(C)=CCOc1c2ccoc2cc2oc(=O)ccc12 | i | i | i | -5.71* | i
O=C(O)c1ccccc1NSc1ccccc1[N+](=O)[O-] | i | i | i | i | i
CCc1oc(C(=O)OC)cc1CSC(=N)N | i | 42.5* | i | i | i
Cc1cccn2c(=O)c(C=NCc3ccccc3)c(NCCO)nc12 | i | i | i | i | i
COc1ccccc1NC1=C(Cl)C(=O)N(c2ccccc2)C1=O | i | i | i | i | 10.9*
COc1cc(C(=O)NCc2nnc(SCC(=O)Nc3cccc(C(F)(F)F)c3)o2)cc(OC)c1OC | i | i | i | i | i
COc1cccc(C(=O)Nc2ccccc2F)c1 | i | i | i | i | i
COCCCNC(=O)c1cc2c(=O)n3cc(C)ccc3nc2nc1NCC1CCCO1 (stereo not given) | i | i | i | -7.55* | i
CCCCCCc1cc2cc(C(N)=O)c(=N)oc2cc1O | i | i | -8.11* | i | i
CC(C)(C)C(=O)c1no[n+]([O-])c1/C(=N/O)C(C)(C)C | i | 37.5* | i | i | i
Cc1cc(OC(=O)c2ccccc2Br)cc(=O)n1C | i | i | i | i | 10.5*
COc1ccc(CCNC(=O)C(=O)NCC2OCCN2S(=O)(=O)c2ccccc2)cc1 (stereo not given) | i | i | i | i | i
CCOC(=O)N1CCC(N2CCN(Cc3ccccc3)C(CCO)C2)CC1 (stereo not given) | i | i | i | i | i
Cc1cc(NC(=O)CCCn2ccc([N+](=O)[O-])n2)n(Cc2ccc(F)cc2)n1 | i | i | i | i | i
Cc1ccc(C(=O)Nc2ccccc2Oc2ccccc2)o1 | i | i | i | -4.53* | i
Cc1ccccc1C(=O)NNc1ccc([N+](=O)[O-])cc1 | i | i | i | -6.85* | i
COc1ccc(NC(=O)OCCN2CCN(Cc3ccccc3)CCC2=O)cc1 | i | i | i | i | i
C=CCCCCc1nc2ccccc2c(=O)n1N | i | i | i | i | i
O=C1/C(=C/c2ccc(F)cc2)SC(=S)N1Nc1ncc(C(F)(F)F)cc1Cl | i | i | -10.1* | i | i

From PubChem
